Source: PMC7480958 (ACS chemical biology, 2020)

What was measured:
[1] = biological target: proteinase K (Parengyodontium album, UniProt P06873); assay: Protease activity assay, proteinase K; assay type: biochemical, Engyodontium album
[2] = tested on: H-460 lung cancer cell line; assay: H-460 lung cancer cell cytotoxicity assay; assay type: cell-based; settings: read-out: Cytotoxic activity IC50
[3] = tested on: bovine trypsin; assay: Protease activity assay, trypsin; assay type: biochemical; settings: incubated with up to 20 μM
Procedure, shortened: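 Bovine trypsin in DPBS pH 7.4 with 0.01% Tween-20 and 2 mM DTT was preincubated for 30 min at 22°C with an equal volume of 3-fold serial dilutions of the test compound (DMSO stock; final 20 μM to 339 pM). The mix was added to z-Leu-Arg-Arg-AMC (final 100 μM; enzyme 10 nM). AMC fluorescence (360/460 nm) was read every 3 min at 22°C, and the rate (RFU/s) was taken over 30 min.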

[4] = biological target: human chymotrypsin (Homo sapiens, UniProt P17538); assay: Protease activity assay, chymotrypsin; assay type: biochemical; settings: isoleucine in 1 versus valine in 2 and 3
Chain of human chymotrypsin (P17538 19-263): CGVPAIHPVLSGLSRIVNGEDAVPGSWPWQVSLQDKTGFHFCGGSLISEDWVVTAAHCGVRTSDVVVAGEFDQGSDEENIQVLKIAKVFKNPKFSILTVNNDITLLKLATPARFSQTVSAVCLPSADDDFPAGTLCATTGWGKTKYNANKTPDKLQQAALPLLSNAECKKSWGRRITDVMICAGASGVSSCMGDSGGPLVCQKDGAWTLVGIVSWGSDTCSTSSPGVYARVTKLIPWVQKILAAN

Chain of proteinase K (P06873 106-384): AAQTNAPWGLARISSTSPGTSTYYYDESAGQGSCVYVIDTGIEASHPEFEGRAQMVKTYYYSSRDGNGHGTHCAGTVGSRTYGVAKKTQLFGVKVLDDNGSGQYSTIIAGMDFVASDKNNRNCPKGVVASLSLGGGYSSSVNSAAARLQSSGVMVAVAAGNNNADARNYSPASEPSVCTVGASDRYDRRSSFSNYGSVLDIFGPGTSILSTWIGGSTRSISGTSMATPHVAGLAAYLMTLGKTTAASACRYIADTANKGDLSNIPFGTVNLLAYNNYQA

SMILES	IC50 [1]	IC50 [2]	Inhibition of bovine trypsin [3]	Fold reduction in potency for chymotrypsin [4]
C/C=C1\NC(=O)[C@@H](NC(=O)[C@H](CCC(N)=O)NC(=O)CCCCC)[C@@H](C)OC(=O)[C@H](C(C)C)NC(=O)[C@H](Cc2ccc(O)cc2)N(C)C(=O)[C@H](Cc2ccccc2)N2C(=O)[C@H](CC[C@H]2O)NC1=O [Lyngbyastatin 7, lyngbyastatin 7]	1.57 µM	–	–	–
C/C=C1\NC(=O)[C@@H](NC(=O)[C@@H](NC(=O)[C@H](C)NC(=O)C/C(C)=C/Cl)[C@@H](C)CC)[C@@H](C)OC(=O)[C@H](C(C)C)NC(=O)[C@H](Cc2ccc(O)cc2)N(C)C(=O)[C@H](Cc2ccccc2)N2C(=O)[C@H](CC[C@H]2O)NC1=O [Tutuilamide A (1), tutuilamide A]	–	0.53 ± 0.04 µM	no inhibition	2 fold
C/C=C1\NC(=O)[C@@H](NC(=O)[C@@H](NC(=O)[C@H](C)NC(=O)C/C(C)=C/Cl)C(C)C)[C@@H](C)OC(=O)[C@H](C(C)C)NC(=O)[C@H](Cc2ccc(O)cc2)N(C)C(=O)[C@H](Cc2ccccc2)N2C(=O)[C@H](CC[C@H]2O)NC1=O [Tutuilamide B (2), tutuilamide B]	–	1.27 ± 0.21 µM	no inhibition	–
C/C=C1\NC(=O)[C@@H](NC(=O)[C@@H](NC(=O)C/C(=C/Cl)CC)C(C)C)[C@@H](C)OC(=O)[C@H](C(C)C)NC(=O)[C@H](Cc2ccc(O)cc2)N(C)C(=O)[C@H](Cc2ccccc2)N2C(=O)[C@H](CC[C@H]2O)NC1=O [Tutuilamide C (3), tutuilamide C]	–	4.78 ± 0.45 µM	no inhibition	–
